{"source": "paper PMC3772642", "about": "(Nature, 2009)", "key": {"ΔEed": {"target": "ΔEed (Homo sapiens, UniProt O75530, M370T)", "test": "crystal structure of ΔEed with ligand", "type": "binding", "conditions": "crystallisation additive 0.6–0.7 M NDSB-195, 4.0–4.1 M formate", "in_short": "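ΔEed carrying Met-370Thr was purified by size exclusion (50 mM Tris-HCl pH 8.7, 150 mM NaCl, 3 mM TCEP) and held at 1.5 mg/ml with peptide at 7-fold molar excess, 15 mM TCEP. Hanging-drop vapour diffusion was run at 18 °C, mixing equal volumes with 3.7–3.9 M formate. Apo ΔEed (2.5 mg/ml) used 4.0–4.1 M formate with 0.6–0.7 M NDSB-195.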"}, "[1]": {"test_system": "chromatin reconstituted with histones containing the different levels of H3K36 methylation", "test": "pull-down, H3K36 methylated chromatin", "type": "binding", "conditions": "NiNta pull-down, Fig. S8", "in_short": "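Chromatin arrays were built from recombinant histones carrying single chemically installed methyl-lysine analogs, assembled into octamers, formed by salt dialysis and cleared of free histone on an agarose column. 2 ug chromatin was incubated with 2 ug full-length His-tagged Eed in 50mM Tris pH8.0, 50mM NaCl, 1 mM EDTA, 0.1% NP40 for 2 hours at 4°C with NiNta beads. Beads were washed extensively, eluted in SDS loading buffer and analysed by western blot.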"}, "[2]": {"test_system": "chromatin trimethylated on H3K9", "test": "pull-down, chromatin trimethylated on H3K9", "type": "binding", "conditions": "2 ug chromatin, 2 ug protein or complex, 2 hours at 4 C, western blot", "in_short": "(§1)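 Recombinant histones were made in E. coli, assembled into octamers and formed into chromatin by salt dialysis, then purified on an agarose column. Chromatin (2 ug) was incubated with 2 ug Sf9-reconstituted PRC2-Ezh2 in 50 mM Tris pH 8.0, 50 mM NaCl, 1 mM EDTA, 0.1% NP40 with M2 beads for 2 h at 4 °C. Beads were washed, eluted in SDS loading buffer and analysed by western blot against a beads-only control.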"}, "nucleosomes": {"test_system": "nucleosomes", "test": "pull-down, nucleosomes", "type": "binding", "conditions": "methylated or unmodified nucleosomes, not separated", "in_short": "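Reconstituted chromatin arrays (salt dialysis, agarose-column purified to remove free histone) at 2 ug were incubated with 2 ug protein or complex in 50mM Tris pH8.0, 50mM NaCl, 1 mM EDTA, 0.1% NP40 for 2 hours at 4°C. Capture was on NiNta beads for Eed or M2 beads for PRC2. After extensive washing, beads were eluted in SDS loading buffer and analysed by western blot.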"}, "unmodified chromatin": {"test_system": "unmodified chromatin", "test": "pull-down, unmodified chromatin", "type": "binding", "conditions": "M2-Beads pull-down, 2 hours at 4 C, western blot", "in_short": "as §1"}, "[3]": {"target": "truncated version of Eed (residues 77 to 441), ΔEed (UniProt O75530)", "test": "other fluorescence titration"}, "[4]": {"target": "truncated version of Eed (residues 77 to 441), ΔEed (UniProt O75530 78-441, Met-370Thr)", "test": "other fluorescence titration"}}, "note": "No end group written: not given here. *: point of attachment. Dansyl = CN(C)c1cccc2c(S(=O)(=O)*)cccc12; Me3 = trimethyl-lysine, K(Me3)", "data": [{"molecule": "CC[N+](C)(C)CCCS(=O)(=O)[O-]", "note": "[NDSB-195]", "values": [{"measurement": "electron density in central pocket of ΔEed", "setting": "ΔEed", "result": "able to build into the extra electron density"}]}, {"molecule": "Eed: full-length His-tagged Eed protein", "values": [{"measurement": "interaction with H3K36 methylated chromatin", "setting": "[1]", "result": "not able to interact"}, {"measurement": "interaction with chromatin trimethylated on H3K9", "setting": "[2]", "result": "did bind"}]}, {"molecule": "PRC2 Eed (Phe-97Ala): mutant PRC2 complex containing Eed (Phe-97Ala)", "values": [{"measurement": "interaction with nucleosomes", "setting": "nucleosomes", "result": "does not show binding to chromatin"}]}, {"molecule": "PRC2 Eed (Tyr-365Ala): mutant PRC2 complex containing Eed (Tyr-365Ala)", "values": [{"measurement": "interaction with nucleosomes", "setting": "nucleosomes", "result": "does not show binding to chromatin"}]}, {"molecule": "PRC2: PRC2 complex purified from insect cells co-infected with baculovirus expressing each of the subunits", "values": [{"measurement": "interaction with unmodified chromatin", "setting": "unmodified chromatin", "result": "displayed some binding"}, {"measurement": "interaction with chromatin trimethylated on H3K9", "setting": "[2]", "result": "bound significantly tighter"}]}, {"molecule": "R26A of H3K27me3 peptide", "values": [{"measurement": "fold reduction of binding against the H3K27me3 peptide", "setting": "[3]", "result": 1.5, "unit": "fold"}]}, {"molecule": "ΔEed: truncated version of Eed (residues 77 to 441)", "values": [{"measurement": "interaction with nucleosomes", "setting": "nucleosomes", "result": "failed to interact with nucleosomes"}]}, {"molecule": "KKKARK(Me3)SAGAAK(Dansyl) (not fully specified; printed as KKKARK(Me3)SAGAAK-dansyl)", "note": "[dansyl labelled peptide KKKARK(Me3)SAGAAK-dansyl]", "values": [{"measurement": "binding result", "setting": "[4]", "result": "binds"}]}]}
